Experiment [1] has as its system Mus musculus. Put plainly: Increase in duration of immobility in CD1 mouse at 10 mg/kg, ip by forced swimming test relative to control. Further details: dose 10 mg/kg. Format: functional, organism-based. The essentials:
(§1)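 Male CD1 mice, 25-28 g, n = 10 per group. Two-day protocol: 15-min pretest swim in a cylinder of 25 °C water. After 24 h, a 10-min videotaped test session 60 min after ip injection of drug suspended in 0.5% CMC, given at 0.01 mL/g. Immobility time is compared with naïve and CMC groups by two-way ANOVA and Duncan test, p < 0.05.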

The subject of experiment [2] is Mus musculus. Put plainly: Increase in duration of immobility in CD1 mouse at 10 mg/kg, ip by forced swimming test relative to carboxy methyl cellulose. Format: functional, organism-based. Further details: dose 10 mg/kg. The essentials:
as §1

Experiment [3] deals with T1, Amine oxidase [flavin-containing] A (Bos taurus, UniProt P21398).
T1 sequence (P21398 whole entry): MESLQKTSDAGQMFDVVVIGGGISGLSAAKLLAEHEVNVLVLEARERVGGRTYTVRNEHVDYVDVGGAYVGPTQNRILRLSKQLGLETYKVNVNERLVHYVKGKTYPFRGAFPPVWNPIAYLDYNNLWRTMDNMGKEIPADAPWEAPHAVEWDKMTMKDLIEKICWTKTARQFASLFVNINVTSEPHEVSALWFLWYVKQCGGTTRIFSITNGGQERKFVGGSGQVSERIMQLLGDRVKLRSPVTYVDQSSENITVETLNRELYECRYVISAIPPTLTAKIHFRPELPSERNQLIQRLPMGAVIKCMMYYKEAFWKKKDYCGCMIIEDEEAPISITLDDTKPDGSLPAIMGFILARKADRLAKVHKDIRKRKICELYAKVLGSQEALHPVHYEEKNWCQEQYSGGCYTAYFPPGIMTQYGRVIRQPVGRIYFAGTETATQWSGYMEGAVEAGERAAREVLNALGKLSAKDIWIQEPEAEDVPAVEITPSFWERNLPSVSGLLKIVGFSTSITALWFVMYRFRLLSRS
Put plainly: Inhibition of bovine MAO-A by fluorimetric method. The essentials: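 Beef brain mitochondria (6 mg/mL) in K3PO4 buffer pH 7.4 with kynuramine substrate (four concentrations, 5 μM to 0.1 mM). Preincubated 30 min at 38 °C with 0.5 μM L-deprenyl to isolate MAO-A. Drug in DMSO; incubated 30 min at 38 °C, stopped with HClO4, supernatant into NaOH, read fluorimetrically. Means of three or more experiments run in duplicate.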

In experiment [4] the target is T2, Amine oxidase [flavin-containing] B (Bos taurus, UniProt P56560).
T2 sequence (P56560 whole entry): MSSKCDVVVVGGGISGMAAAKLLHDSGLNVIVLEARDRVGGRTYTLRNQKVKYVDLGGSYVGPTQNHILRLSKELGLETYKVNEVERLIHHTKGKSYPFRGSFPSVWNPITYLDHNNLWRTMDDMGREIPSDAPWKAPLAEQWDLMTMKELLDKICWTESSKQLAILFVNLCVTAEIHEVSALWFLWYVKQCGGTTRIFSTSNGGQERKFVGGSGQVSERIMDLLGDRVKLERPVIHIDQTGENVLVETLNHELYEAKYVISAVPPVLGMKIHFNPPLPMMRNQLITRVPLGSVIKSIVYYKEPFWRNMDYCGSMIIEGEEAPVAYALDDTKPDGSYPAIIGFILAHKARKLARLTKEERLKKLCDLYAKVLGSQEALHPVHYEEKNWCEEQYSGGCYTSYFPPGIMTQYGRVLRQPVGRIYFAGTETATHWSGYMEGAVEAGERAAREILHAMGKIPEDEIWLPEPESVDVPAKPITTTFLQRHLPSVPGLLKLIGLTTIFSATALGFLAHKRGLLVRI
Put plainly: Inhibition of bovine MAO-B by fluorimetric method. The essentials:
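Bovine brain mitochondria (6 mg/mL) in 0.25 M potassium phosphate buffer pH 7.4; preincubated 30 min at 38 °C with 0.05 μM clorgyline to isolate MAO-B. Kynuramine substrate at four levels, 5 μM to 0.1 mM; inhibitor added from DMSO; 30 min at 38 °C, stopped with HClO4, centrifuged, supernatant into 0.1 N NaOH, fluorimetric read-out. Means of ≥3 experiments in duplicate.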

Experiment [5] relates to Mus musculus. Put plainly: Induction of behavioral effects in CD1 mouse at 1 mg/kg, ip by forced swimming test relative to control. It counts as functional, organism-based. Further details: dose 1 mg/kg. The essentials:
as §1

Experiment [6] has as its system Mus musculus. Put plainly: Induction of behavioral effects in CD1 mouse at 1 mg/kg, ip by forced swimming test relative to carboxy methyl cellulose. It counts as functional, organism-based. Further details: dose 1 mg/kg. The essentials: as §1
The subject of experiment [7] is Mus musculus. The experiment can be described thus: Induction of behavioral effects in CD1 mouse at 10 mg/kg, ip by forced swimming test relative to control. Format: functional, organism-based. Also noted: dose 10 mg/kg. The essentials: as §1
The test system of experiment [8] is Mus musculus. The experiment can be described thus: Induction of behavioral effects in CD1 mouse at 10 mg/kg, ip by forced swimming test relative to carboxy methyl cellulose. Also noted: dose 10 mg/kg. Format: functional, organism-based. In outline:
as §1

Experiment [9] relates to Mus musculus. Put plainly: Effect on duration of immobility in CD1 mouse at 1 mg/kg, ip by forced swimming test relative to control. Format: functional, organism-based. Further details: dose 1 mg/kg. The essentials:
as §1

The test system of experiment [10] is Mus musculus. Put plainly: Effect on duration of immobility in CD1 mouse at 1 mg/kg, ip by forced swimming test relative to carboxy methyl cellulose. Format: functional, organism-based. Further details: dose 1 mg/kg. The essentials:
as §1

In experiment [11] the test system is Mus musculus. The experiment can be described thus: Effect on duration of immobility in CD1 mouse at 10 mg/kg, ip by forced swimming test relative to control. Format: functional, organism-based. Also noted: dose 10 mg/kg. The essentials: as §1
In experiment [12] the test system is Mus musculus. Put plainly: Effect on duration of immobility in CD1 mouse at 10 mg/kg, ip by forced swimming test relative to carboxy methyl cellulose. It counts as functional, organism-based. Also noted: dose 10 mg/kg. In outline:
as §1

For experiment [13], the system named is Mus musculus. The experiment can be described thus: Increase in duration of immobility in CD1 mouse at 1 mg/kg, ip by forced swimming test relative to control. Format: functional, organism-based. Also noted: dose 1 mg/kg. In outline:
as §1

For experiment [14], the system named is Mus musculus. Put plainly: Increase in duration of immobility in CD1 mouse at 1 mg/kg, ip by forced swimming test relative to carboxy methyl cellulose. It counts as functional, organism-based. Further details: dose 1 mg/kg. In outline:
as §1

The structures appear in SMILES notation. Active and inactive are the calls of the source. The rule behind the calls is not given here.

Take `O=c1c(O)c(-c2ccc(O)c(O)c2)oc2cc(O)cc(O)c12` [QUERCETIN]: the result in [1], in experiment [2], in experiment [13] and in experiment [14] was Active. For the same compound, the IC50 in [3] turned out to be 0.01 µM; in experiment [4] it was 20 µM. The result in [5], in [6], in [7], in experiment [8], in [9] and in experiment [10] was inactive. For the same compound, the result in [11] and in experiment [12] was inactive.

The values above are taken from ChEMBL document CHEMBL1157970, “Quercetin as the active principle of Hypericum hircinum exerts a selective inhibitory activity against MAO-A: extraction, biological analysis, and computational study” (J Nat Prod, 2006).
